Source: ChEMBL document CHEMBL3272061, “Experiments of synthesis of dl-camptothecin. 4. Synthesis and antileukemic activity of dl-camptothecin analogues” (J Med Chem, 1976)
The source made the active and inactive calls. No cut-off for these calls is given here.

Assays:
L1210 [1] = experiment: Antileukemic activity against mouse L1210 cells allografted in BDF1 mouse assessed as host survival at 5.74 umol/kg, ip after 30 days; format: functional, organism-based
In short: (§1)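 BDF1 mice, 5 weeks old, were inoculated ip with 5×10^5 L1210 cells in 0.1 ml saline. Test groups were 4 male and 4 female mice; controls were 5 male and 5 female. Insoluble compounds were suspended in vehicle. Dosing was ip, either once on the day after inoculation or daily for 5 days. Read-out was increase in life span over controls. Mice alive beyond 30 days were counted as 30 days and scored as survivors.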

L1210 [2] = experiment: Antileukemic activity against mouse L1210 cells allografted in BDF1 mouse assessed as host survival at 28.7 umol/kg, ip after 30 days; format: functional, organism-based; in short: as §1
L1210 [3] = experiment: Antileukemic activity against mouse L1210 cells allografted in BDF1 mouse assessed as host survival at 287 umol/kg, ip after 30 days; format: functional, organism-based; in short: as §1
L1210 [4] = experiment: Antileukemic activity against mouse L1210 cells allografted in BDF1 mouse assessed as host survival at 26.3 umol/kg, ip after 30 days; format: functional, organism-based; in short: as §1
[5] = Solubility of the compound; format: physicochemical
L1210 [6] = experiment: Antileukemic activity against mouse L1210 cells allografted in BDF1 mouse assessed as increase in life span of host at 5.74 umol/kg, ip relative to control; format: functional
In short: (§2)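 BDF1 mice, 5 weeks old, were inoculated ip with 5×10^5 L1210 cells; test groups had 4 males and 4 females, controls 5 males and 5 females. A single ip dose was given on the day after inoculation, as a suspension in vehicle for the insoluble compounds. Read-out was increase in life span over controls, with survivors past 30 days counted as 30 days.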

L1210 [7] = experiment: Antileukemic activity against mouse L1210 cells allografted in BDF1 mouse assessed as increase in life span of host at 28.7 umol/kg, ip relative to control; format: functional; in short: as §2
L1210 [8] = experiment: Antileukemic activity against mouse L1210 cells allografted in BDF1 mouse assessed as increase in life span of host at 71.8 umol/kg, ip relative to control; format: functional; in short: as §2
L1210 [9] = experiment: Antileukemic activity against mouse L1210 cells allografted in BDF1 mouse assessed as increase in life span of host at 144 umol/kg, ip relative to control; format: functional; in short: as §1
L1210 [10] = experiment: Antileukemic activity against mouse L1210 cells allografted in BDF1 mouse assessed as increase in life span of host at 287 umol/kg, ip relative to control; format: functional; in short: as §2
L1210 [11] = experiment: Antileukemic activity against mouse L1210 cells allografted in BDF1 mouse assessed as increase in life span of host at 26.3 umol/kg, ip relative to control; format: functional; in short: as §2
L1210 [12] = experiment: Antileukemic activity against mouse L1210 cells allografted in BDF1 mouse assessed as increase in life span of host at 27.9 umol/kg, ip relative to control; format: functional; in short: as §2
L1210 [13] = experiment: Antileukemic activity against mouse L1210 cells allografted in BDF1 mouse assessed as increase in life span of host at 69.8 umol/kg, ip relative to control; format: functional; in short: as §2
L1210 [14] = experiment: Antileukemic activity against mouse L1210 cells allografted in BDF1 mouse assessed as increase in life span of host at 4.87 umol/kg, ip relative to control; format: functional; in short: as §2
L1210 [15] = experiment: Antileukemic activity against mouse L1210 cells allografted in BDF1 mouse assessed as host survival at 4.87 umol/kg, ip after 30 days; format: functional, organism-based; in short: as §1
Mus musculus = organism: Mus musculus; experiment: Toxicity in mouse L1210 cells allografted BDF1 mouse; format: organism-based
L1210 [16] = experiment: Antileukemic activity against mouse L1210 cells allografted in BDF1 mouse assessed as increase in life span of host at 24.4 umol/kg, ip relative to control; format: functional; in short: as §2
L1210 [17] = experiment: Antileukemic activity against mouse L1210 cells allografted in BDF1 mouse assessed as increase in life span of host at 61 umol/kg, ip relative to control; format: functional; in short: as §2
L1210 [18] = experiment: Antileukemic activity against mouse L1210 cells allografted in BDF1 mouse assessed as increase in life span of host at 45.7 umol/kg, ip relative to control; format: functional; in short: as §2
L1210 [19] = experiment: Antileukemic activity against mouse L1210 cells allografted in BDF1 mouse assessed as host survival at 61 umol/kg, ip after 30 days; format: functional, organism-based; in short: as §1
L1210 [20] = experiment: Antileukemic activity against mouse L1210 cells allografted in BDF1 mouse assessed as host survival at 45.7 umol/kg, ip after 30 days; format: functional, organism-based; in short: as §1
L1210 [21] = experiment: Antileukemic activity against mouse L1210 cells allografted in BDF1 mouse assessed as host survival at 139 umol/kg, ip after 30 days; format: functional, organism-based; in short: as §1
L1210 [22] = experiment: Antileukemic activity against mouse L1210 cells allografted in BDF1 mouse assessed as host survival at 5.21 umol/kg, ip after 30 days; format: functional, organism-based; in short: as §1
L1210 [23] = experiment: Antileukemic activity against mouse L1210 cells allografted in BDF1 mouse assessed as host survival at 27.8 umol/kg, ip after 30 days; format: functional, organism-based; in short: as §1
L1210 [24] = experiment: Antileukemic activity against mouse L1210 cells allografted in BDF1 mouse assessed as host survival at 278 umol/kg, ip after 30 days; format: functional, organism-based; in short: as §1
L1210 [25] = experiment: Antileukemic activity against mouse L1210 cells allografted in BDF1 mouse assessed as host survival at 1.11 umol/kg, ip qd for 5 days measured after 30 days; format: functional, organism-based; in short: as §1
L1210 [26] = experiment: Antileukemic activity against mouse L1210 cells allografted in BDF1 mouse assessed as host survival at 5.56 umol/kg, ip qd for 5 days measured after 30 days; format: functional, organism-based; in short: as §1
L1210 [27] = experiment: Antileukemic activity against mouse L1210 cells allografted in BDF1 mouse assessed as host survival at 13.8 umol/kg, ip qd for 5 days measured after 30 days; format: functional, organism-based; in short: as §1
L1210 [28] = experiment: Antileukemic activity against mouse L1210 cells allografted in BDF1 mouse assessed as host survival at 1.11 umol/kg, sc qd for 5 days measured after 30 days; format: functional, organism-based
L1210 [29] = experiment: Antileukemic activity against mouse L1210 cells allografted in BDF1 mouse assessed as host survival at 5.56 umol/kg, sc qd for 5 days measured after 30 days; format: functional, organism-based
L1210 [30] = experiment: Antileukemic activity against mouse L1210 cells allografted in BDF1 mouse assessed as host survival at 13.8 umol/kg, sc qd for 5 days measured after 30 days; format: functional, organism-based
L1210 [31] = experiment: Antileukemic activity against mouse L1210 cells allografted in BDF1 mouse assessed as host survival at 27.8 umol/kg, sc qd for 5 days measured after 30 days; format: functional, organism-based
L1210 [32] = experiment: Antileukemic activity against mouse L1210 cells allografted in BDF1 mouse assessed as host survival at 5.56 umol/kg, po qd for 4 days measured after 30 days; format: functional, organism-based
L1210 [33] = experiment: Antileukemic activity against mouse L1210 cells allografted in BDF1 mouse assessed as host survival at 13.8 umol/kg, po qd for 4 days measured after 30 days; format: functional, organism-based
L1210 [34] = experiment: Antileukemic activity against mouse L1210 cells allografted in BDF1 mouse assessed as host survival at 27.8 umol/kg, po qd for 4 days measured after 30 days; format: functional, organism-based

## CCC1(O)C(=O)OCc2c1cc1n(c2=O)Cc2cc3ccccc3nc2-1 (racemic)
L1210 [1]
  Activity: inactive
L1210 [2]
  Activity: inactive
L1210 [3]
  Activity: inactive
L1210 [4]
  Activity: inactive
[5]
  solubility: Insoluble
L1210 [6]
  ILS at 5.74 µmol/kg: 16%
L1210 [7]
  ILS at 28.7 µmol/kg: 84%
L1210 [8]
  ILS at 71.8 µmol/kg: > 155%
L1210 [9]
  ILS at 144 µmol/kg: > 60%
L1210 [10]
  ILS at 287 µmol/kg: -43%
L1210 [11]
  ILS at 26.3 µmol/kg: 6%

## C#CCC1(O)C(=O)OCc2c1cc1n(c2=O)Cc2cc3ccccc3nc2-1 (racemic)
L1210 [12]
  ILS at 27.9 µmol/kg: > 117%
L1210 [13]
  ILS at 69.8 µmol/kg: > 149%
L1210 [14]
  ILS at 4.87 µmol/kg: 58%
L1210 [15]
  Activity: inactive
Mus musculus
  Activity: Toxic
[5]
  solubility: Insoluble

## O=C1OCc2c(cc3n(c2=O)Cc2cc4ccccc4nc2-3)C1(O)Cc1ccccc1 (racemic)
L1210 [16]
  ILS at 24.4 µmol/kg: > 171%
L1210 [17]
  ILS at 61 µmol/kg: -34%
L1210 [18]
  ILS at 45.7 µmol/kg: 12%
L1210 [19]
  Activity: inactive
L1210 [20]
  Activity: inactive
Mus musculus
  Activity: Toxic
[5]
  solubility: Insoluble

## C=CCC1(O)C(=O)OCc2c1cc1n(c2=O)Cc2cc3ccccc3nc2-1 (racemic)
L1210 [1]
  Activity: inactive
L1210 [21]
  Activity: inactive
L1210 [22]
  Activity: inactive
L1210 [23]
  Activity: inactive
L1210 [24]
  Activity: inactive
L1210 [25]
  Activity: inactive
L1210 [26]
  Activity: inactive
L1210 [27]
  Activity: inactive
L1210 [28]
  Activity: inactive
L1210 [29]
  Activity: inactive
L1210 [30]
  Activity: inactive
L1210 [31]
  Activity: inactive
L1210 [32]
  Activity: inactive
L1210 [33]
  Activity: inactive
L1210 [34]
  Activity: inactive
